# In the library only some 2.4% were active in any assay of this set; here they are far more common.
# SIAE primary: human SIAE inhibitors, primary screen, biochemical, fluorescence polarization, FP-Rh probe, 1536-well HTS; Sialate O-acetylesterase (Homo sapiens), Q9HAT2; SIAE FP-Rh probe binding; inhibition, % at 9.66 µM; hit rate 0.69% among 370,000;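 active = inhibition above a cutoff: mean of compounds within the control limits plus 3 SD of those, cut at about 17% in these data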;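 note: 0% = plate median of compound wells and 100% = probe without SIAE protein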
# Target sequence (Q9HAT2 whole entry, looked up): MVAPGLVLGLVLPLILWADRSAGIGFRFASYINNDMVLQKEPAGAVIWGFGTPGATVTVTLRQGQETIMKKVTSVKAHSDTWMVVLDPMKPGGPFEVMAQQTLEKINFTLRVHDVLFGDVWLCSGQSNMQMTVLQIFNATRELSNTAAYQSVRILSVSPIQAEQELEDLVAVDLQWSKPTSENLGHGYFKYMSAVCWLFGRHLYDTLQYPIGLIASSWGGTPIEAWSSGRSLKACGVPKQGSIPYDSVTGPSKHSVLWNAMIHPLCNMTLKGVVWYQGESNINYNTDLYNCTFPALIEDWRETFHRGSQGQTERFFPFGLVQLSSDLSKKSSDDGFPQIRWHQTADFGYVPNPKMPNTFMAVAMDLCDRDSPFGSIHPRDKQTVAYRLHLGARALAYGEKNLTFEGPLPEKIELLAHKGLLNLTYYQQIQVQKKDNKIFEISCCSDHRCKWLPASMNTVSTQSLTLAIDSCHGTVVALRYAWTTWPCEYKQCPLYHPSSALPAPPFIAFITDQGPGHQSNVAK
# JMJD2C inh: inhibitors of GASC-1 histone demethylase, primary screen, biochemical, fluorescence, DELFIA europium; Lysine-specific demethylase 4C (Homo sapiens), Q9H3R0; GST-JMJD2C(1-420) H3K9me3 demethylation; inhibition, % at 2.35 µM; hit rate 0.069% among 330,000;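 active = more than half of a compound's replicate wells show inhibition beyond 50%, single wells judged on their own value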;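 note: signal counts dimethyl H3K9 product captured on neutravidin plate; 0% = median of DMSO wells and 100% = 0.3 times that DMSO median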
# PRMT1 inh: PRMT1 methyltransferase inhibitors, primary screen, biochemical, fluorescence polarization | Protein arginine N-methyltransferase 1 (Homo sapiens), Q99873 | recombinant PRMT1, activity-based probe fluorescence polarization | inhibition, % at 2.79 µM | hit rate 1.3% among 370,000 | AID 652257, 2013;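 active = inhibition above about 21% made by adding two undisclosed values, limit read from the data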
# HTRA1 inhibitor: HTRA1 serine protease inhibitors, primary screen, biochemical, fluorescence polarization, HTS; Q92743; recombinant HTRA1, FP-rhodamine activity-based probe; inhibition, % at 5.96 µM; hit rate 0.5% among 340,000; AID 504803, 2011; in the data active = inhibition above about 36%;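 note: 0% = enzyme with DMSO and 100% = wells lacking enzyme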
# mABHD4 FP: ABHD4 inhibitors, primary screen, biochemical, fluorescence polarization, mouse | purified mABHD4, FP-Rh probe fluorescence polarization | inhibition, % at 8.92 µM | hit rate 0.54% among 370,000 | AID 720543, 2013;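 active = inhibition exceeding the mean over every tested compound plus 3 SD, cut at about 30% in these data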;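 note: 0% = plate median of compound wells and 100% = S159A mutant with DMSO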
#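 Test system: mABHD4 protein | Buffer or medium: HEPES pH 7.0 buffer, 150 mM NaCl, 0.01% Pluronic F-127 | Probe or stimulus: FP-Rh fluorescent activity-based probe, added after compound pre-incubation | Timing: Pre-incubation 45 min, probe exposure 60 min, at 25 °C | Technique: Fluorescence polarization, excitation 525 nm, emission 598 nm, BODIPY TMR filters | Repeats: Single well per compound (singlicate)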
# Starred values were filed as active, the others as inactive; . = not tested or not shown.
SMILES,SIAE primary,JMJD2C inh,PRMT1 inh,HTRA1 inhibitor,mABHD4 FP
COc1cc(/C=N/NC(=O)C(Cc2c[nH]c3ccccc23)NC(=O)OCC(C)C)cc([N+](=O)[O-])c1OCc1ccccc1 (stereo not drawn),-4,-12,4,-2,-1
COc1ccc(CN(C)C(=O)C2CSC3(C)CCC(=O)N23)c(OC)c1 (stereo not drawn),3,.,4,-1,7
O=C(CSc1nnc(Cc2ccccc2)n1Cc1ccco1)NC1CCCC1,-15,4,22*,-4,-27
CC(=O)OCC1=C(C(=O)O)N2C(=O)C(NC(=O)CCn3nc(C(F)(F)F)c(Br)c3C3CC3)C2SC1 (stereo not drawn),7,-3,25*,4,9
CCOC(=O)c1c(NC(=S)NC)sc2c1CC(C)(C)SC2,-1,0,24*,1,1
O=C(CN1C2=NCCN2c2ccccc21)c1ccc2c(c1)OCO2,20*,-9,-2,7,-1
C=CCN1[C@H](Cc2ccccc2)COc2cccc(N3CCCC3)c2S1(=O)=O,8,.,-2,.,-3
O=C1CC(NCc2ccc(F)cc2)C(=O)N1c1ccccc1 (stereo not drawn),-6,-31,22*,1,2
COC(=O)C1CN(Cc2ccc(OC)cc2)CCS(=O)(=O)N1Cc1ccc(C)cc1 (stereo not drawn),2,.,3,.,0
COc1ccc(-c2cnnc(N/N=C/c3ccc(O)cc3)n2)cc1,0,3,3,4,7
CC(C)[C@@H](NC(=O)OC(C)(C)C)c1cc(C(=O)c2c(-c3ccccc3)[nH]c3ccccc23)c(N)s1,-6,.,23*,.,-6
CC(C)(C)n1nnnc1CN(Cc1ccco1)Cc1cc2cc3c(cc2[nH]c1=O)OCO3,1,2,24*,-6,8
CNC(=O)C1(CC(C)C)C=CCN1C(C)=O (stereo not drawn),17*,1,-4,2,0
Cc1nc2ccc(S(=O)(=O)NCC(=O)NCc3ccccc3C)cc2s1,3,.,1,.,3
COc1ccccc1NC1=C(NC(C)=O)C(=O)c2ccccc2C1=O,-7,-10,25*,8,5
COc1ccc(CN2CCCCC2C)c(C)c1C (stereo not drawn),1,50*,-2,1,1
CN(CCOC(=O)c1cc2ccccc2o1)C1CN(Cc2cn(Cc3ccccc3Cl)nn2)S(=O)(=O)C1 (stereo not drawn),10,.,4,.,-6
N#CC1(C#N)CC(C=O)=C(N)C1(C#N)CC(=O)c1ccc(F)cc1 (stereo not drawn),-4,11,24*,-6,15
Cc1cccc(C(=O)N/C(=C\c2ccco2)C(=O)N2CCCC2)c1,11,5,23*,4,21
COc1cc(/C=C(\C#N)c2nc3ccccc3s2)cc([N+](=O)[O-])c1O,-29,-3,2,30,21
CC(=O)OCC1=C(C(=O)O)N2C(=O)C(NC(=O)CCn3nc(C)c(Cl)c3C)C2SC1 (stereo not drawn),-5,0,24*,6,0
Cc1cc(S(=O)(=O)Nc2ccc(C(=O)N3CCN(c4ccccc4O)CC3)cc2)ccc1F,-2,3,-2,-7,-6
CC(C)CCN(C)C1CCN(C(=O)Nc2ccccc2)CC1,-5,.,1,.,-4
O=C(Nc1ccccc1C(F)(F)F)OCCN1C(=O)CCC12CCC(c1ccccc1)CC2 (stereo not drawn),1,.,0,.,-2
N#CC1=C(N)Oc2c(ccc3cccnc23)C1c1cccnc1 (stereo not drawn),5,-36,-1,14,-5
SMILES,SIAE primary,JMJD2C inh,PRMT1 inh,HTRA1 inhibitor,mABHD4 FP
COC(=O)c1cccc(NC(=O)/C(=C\c2ccco2)NC(=O)c2ccco2)c1,-10,.,25*,-1,1
O=C(NCc1ccccc1Cl)C1CCC(CNS(=O)(=O)c2cccc3cccnc23)CC1 (stereo not drawn),-1,.,17,.,5
COc1ccc(NC(=O)CSc2nnc3ccc(-c4cccnc4)nn23)cc1,0,17,0,5,-4
O=C(Nc1ccncc1)C1COc2ccccc2O1 (stereo not drawn),6,0,0,4,0
COc1cc(C(Nc2ccc3c(c2)OCO3)C(=O)NC2CCCCC2)cc(OC)c1OC (stereo not drawn),6,-10,25*,4,4
Cc1ccc(NC(=O)c2sc3nc(N4CCOCC4)c4c(c3c2N)CC(C)(C)OC4)cc1,3,0,22*,-6,-9
Cc1ccc(-c2nc3sc(C#N)c(N)n3c(=O)c2C#N)cc1,8,1,81*,-3,-6
N#CC1=C(N)C2=CCCC[C@H]2[C@H](c2ccccc2)C1(C#N)C#N,-4,-1,24*,0,-4

# Compound activity (PubChem BioAssay)
